One assay relates to Jurkat. As to the kind of experiment: In vitro inhibition of Jurkat cell proliferation. The following applies: Homo sapiens. Type of assay: functional, cell-based. In outline:
(§1)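 Exponentially growing cells kept as stationary suspension in RPMI 1640 with 10% FCS, 2 mM L-glutamine, penicillin/streptomycin; exposed to a range of drug concentrations (DMSO stock 1 mg/mL, diluted just before addition) for 4 days; survivors counted by Coulter counter. IC50 vs untreated controls, duplicate cultures per concentration, experiments repeated at least twice, vehicle controls included.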

The subject of another assay is K562. Put plainly: In vitro inhibition of K-562 cell proliferation. Type of assay: functional, cell-based. The following applies: Homo sapiens. The method in brief:
as §1

The next assay has as its target Nucleic Acid. Put plainly: Inhibitory concentration against human estrogen receptor(ER) polymerase chain reaction product. It counts as nucleic-acid assay. The method in brief: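 Target DNA was 20 ng of pBLCAT8ERCAT1 plasmid, preincubated 5 min at room temperature with increasing drug amounts, then PCR-amplified with Taq: 92 °C 1 min, 55 °C annealing 1 min, 72 °C 1 min. Products run on 2% agarose gels; IC50 is the concentration giving 50% inhibition of ER PCR product generation.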

Assay [1] can be described thus: Inhibitory concentration against human c-myc polymerase chain reaction product. Type of assay: functional. The method in brief:
(§2)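 Target DNA was 20 ng of preamplified, purified PCR product, preincubated 5 min at room temperature with increasing drug amounts, then PCR-amplified with Taq: 92 °C 1 min, 62 °C annealing 1 min, 72 °C 1 min. Products run on 2% agarose gels; IC50 is the concentration giving 50% inhibition of PCR product generation.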

Assay [2] relates to Human immunodeficiency virus 1. As to the kind of experiment: Inhibitory concentration against HIV-1 LTR polymerase chain reaction product. Type of assay: functional. The method in brief: as §2

As usually defined, the IC50 is the point on the concentration scale where inhibition reaches its midpoint. Lower therefore signals higher potency.

`Cn1cc(NC(=O)c2cc(NC(=O)c3cc(NC(=O)c4cc(N)cn4C)cn3C)cn2C)cc1C(=O)NCCC(=N)N`: the IC50 came out at 25000 nM with Jurkat; 12000 nM in the assay with K562; 500 nM at Nucleic Acid; 12000 nM in assay [1]; 20000 nM in assay [2].
For the compound `COc1cc2c(cc1OCCC(=O)Nc1cc(C(=O)Nc3cc(C(=O)Nc4cc(C(=O)NCCC(=N)N)n(C)c4)n(C)c3)n(C)c1)N=C[C@@H]1CCCN1C2=O`, the IC50 with Jurkat came to 800 nM; in the assay with K562 it was 700 nM; against Nucleic Acid, 800 nM; in assay [1], 2500 nM; in assay [2], 2000 nM.
Consider `COc1cc2c(cc1OC)C(=O)N1CCC[C@H]1C=N2`, for which the values for the IC50 in the assay with Jurkat and with K562 were 2200 nM and 1000 nM, respectively.
`COc1cc2c(cc1OCCC(=O)Nc1cc(C(=O)NCCC(=N)N)n(C)c1)N=C[C@@H]1CCCN1C2=O`: the IC50 in the assay with Jurkat is 80000 nM; in the assay on K562, greater than 100000 nM; against Nucleic Acid it was 3000 nM; in assay [1], 4000 nM; in assay [2], 1000 nM.
`COc1cc2c(cc1OCCC(=O)Nc1cc(C(=O)Nc3cc(C(=O)Nc4cc(C(=O)Nc5cc(C(=O)NCCC(=N)N)n(C)c5)n(C)c4)n(C)c3)n(C)c1)N=C[C@@H]1CCCN1C2=O`: the IC50 in the assay with Jurkat is 70 nM; with K562, 40 nM; against Nucleic Acid, 200 nM; in assay [1], 2000 nM; in assay [2] it was 2000 nM.
Consider `COC(=O)CCOc1cc2c(cc1OC)C(=O)N1CCC[C@H]1C=N2`, for which the half-inhibitory concentration (IC50) with Jurkat is 3000 nM; in the assay with K562 it was 1500 nM; on Nucleic Acid, greater than 250000 nM; in assay [1], greater than 250000 nM; in assay [2] it was greater than 250000 nM.
Take `COc1cc2c(cc1OCCC(=O)Nc1cc(C(=O)Nc3cc(C(=O)NCCC(=N)N)n(C)c3)n(C)c1)N=C[C@@H]1CCCN1C2=O`: the concentration for half-maximal inhibition (IC50) was determined as 50000 nM with Jurkat; 6000 nM with K562; 2000 nM at Nucleic Acid; 6000 nM in assay [1]; 800 nM in assay [2].
Turning to `Cn1cc(NC(=O)c2cc(NC(=O)c3cc(NC=O)cn3C)cn2C)cc1C(=O)NCCC(=N)N`, the IC50 in the assay with Jurkat was found to be 20000 nM; in the assay on K562 it was 12000 nM; at Nucleic Acid it was 5000 nM; in assay [1] it was 25000 nM; in assay [2], 50000 nM.

For the origin of these results see ChEMBL document CHEMBL1132187, “Synthesis, in vitro antiproliferative activity, and DNA-binding properties of hybrid molecules containing pyrrolo[2,1-c][1, 4]benzodiazepine and minor-groove-binding oligopyrrole carriers” (J Med Chem, 1999).
